{"source": "paper PMC8239543", "about": "(Clinical and Translational Science, 2021)", "key": {"[1]": {"type": "in vivo, human", "settings": "for AUC(0-t) / Tmax / half-life / Cmax: male, human, plasma, 600 mg; for AUC(0-t) / Tmax / half-life: oral; for AUC(0-t): AUC4h; for Cmax: po, 600 mg camostat mesylate oral", "outline": "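Night doses were fasted. Cohort 1 took daytime doses after a meal, except a fasted day-1 morning dose. Cohort 2 dosed 30 min premeal on day 1, then 1 h premeal. Plasma GBPA was measured by LC-MS/MS and analysed noncompartmentally. Food ratios came from a mixed-effects model on ln Cmax and AUC24h.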"}, "[2]": {"test_system": "SARS‐Cov‐2 infection", "settings": "read-out: EC50 value of GBPA that inhibited SARS-CoV-2 infection; cited from earlier work"}, "[3]": {"experiment": "Population PK", "parameters": "species or system human", "settings": "for Food effect against fasted on KA: covariate multiplier", "outline": "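Plasma GBPA came from 14 multiple-dose subjects (372 points) and 10 earlier single-dose fasted subjects (47 points). Modelling used NONMEM with FOCE and interaction. Doses were converted to GBPA equivalents by molecular-weight ratio. One- and two-compartment models with first-order absorption and linear elimination were tested, with additive, proportional or combined residual error. Between-subject variability and interoccasion variability were log-normal, and food condition was tested as a covariate.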"}, "[4]": {"experiment": "Phase I safety and tolerability assessment", "type": "in vivo, human", "settings": "for safety and tolerability: multiple administration, healthy adults", "outline": "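Healthy Japanese men took 600 mg orally four times daily on day 1 and days 3–9. Monitoring throughout covered symptoms, physical examination, and supine blood pressure and pulse. It also covered temperature, oxygen saturation, weight, hematology, biochemistry, coagulation and spot urinalysis. ECGs were 12-lead plus monitor, and adverse events were recorded.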"}, "[5]": {"settings": "in vivo"}, "[6]": {"settings": "cited from earlier work"}, "[7]": {"test_system": "SARS‐CoV‐2 infection of a cell line derived from human airway epithelial cells (Calu‐3)", "settings": "cited from earlier work"}, "[8]": {"settings": "cited from earlier work", "remark": "listed apart in the source"}, "[9]": {"test_system": "TMPRSS2", "settings": "cited from earlier work"}, "[10]": {"settings": "cited from earlier work", "remark": "listed apart in the source"}, "[11]": {"experiment": "Solubility / Biopharmaceutics Classification System class", "type": "physicochemical", "settings": "inferred from solubility and structure-suggested poor permeability"}, "[12]": {"settings": "Cohort 2, Day 1, 30 min before a meal"}, "[13]": {"settings": "Cohort 2, Day 3, 1 h before a meal"}, "[14]": {"settings": "Cohort 2, Day 9, 1 h before a meal"}, "[15]": {"settings": "Cohort 1, Day 1, Fasted, mean (SD)"}, "[16]": {"settings": "Cohort 1, Day 3, Fed, mean (SD)"}, "[17]": {"settings": "Cohort 1, Day 9, Fed, mean (SD)"}, "[18]": {"settings": "Cohort 2, Day 1, 30 min before a meal, mean (SD)"}, "[19]": {"settings": "Cohort 2, Day 3, 1 h before a meal, mean (SD)"}, "[20]": {"settings": "Cohort 2, Day 9, 1 h before a meal, mean (SD)"}}, "note": "Read-outs that look alike come from different tables or passages of the source.", "data": [{"smiles": "N=C(N)Nc1ccc(C(=O)Oc2ccc(CC(=O)O)cc2)cc1", "note": "[GBPA, 4‐(4‐guanidinobenzoyloxy)phenylacetic acid]", "values": [{"measurement": "exposure of GBPA compared with the fasted state", "setting": "[1]; 1 h before a meal", "result": "no significant difference"}, {"measurement": "AUC4h against fasted, geometric mean ratio (95% confidence interval)", "setting": "[1]; Cohort 1, Day 3, Fed", "result": "0.31 (0.23, 0.43)"}, {"measurement": "Cmax against fasted, geometric mean ratio (95% confidence interval)", "setting": "[1]; Cohort 1, Day 3, Fed", "result": "0.28 (0.18, 0.42)"}, {"measurement": "AUC4h against fasted, geometric mean ratio (95% confidence interval)", "setting": "[1]; Cohort 1, Day 9, Fed", "result": "0.30 (0.21, 0.43)"}, {"measurement": "Cmax against fasted, geometric mean ratio (95% confidence interval)", "setting": "[1]; Cohort 1, Day 9, Fed", "result": "0.27 (0.17, 0.42)"}, {"measurement": "AUC4h against fasted, geometric mean ratio (95% confidence interval)", "setting": "[1]; [12]", "result": "0.43 (0.29, 0.64)"}, {"measurement": "Cmax against fasted, geometric mean ratio (95% confidence interval)", "setting": "[1]; [12]", "result": "0.50 (0.31, 0.86)"}, {"measurement": "AUC4h against fasted, geometric mean ratio (95% confidence interval)", "setting": "[1]; [13]", "result": "0.53 (0.31, 0.91)"}, {"measurement": "Cmax against fasted, geometric mean ratio (95% confidence interval)", "setting": "[1]; [13]", "result": "0.57 (0.30, 1.08)"}, {"measurement": "AUC4h against fasted, geometric mean ratio (95% confidence interval)", "setting": "[1]; [14]", "result": "0.79 (0.46, 1.37)"}, {"measurement": "Cmax against fasted, geometric mean ratio (95% confidence interval)", "setting": "[1]; [14]", "result": "0.95 (0.51, 1.75)"}, {"measurement": "Cmax and AUC relative to values under fasted conditions", "setting": "[1]; administered after a meal and at 30 min before a meal", "result": "not more than 50%"}, {"measurement": "exposure of GBPA compared with the fasted state", "setting": "[1]; after a meal and 30 min before a meal", "result": "significantly lower"}, {"measurement": "AUC(0-t)", "setting": "[1]; [15]", "result": 683, "unit": "ng·h/mL"}, {"measurement": "AUC(0-t)", "setting": "[1]; [16]", "result": 206, "unit": "ng·h/mL"}, {"measurement": "AUC(0-t)", "setting": "[1]; [17]", "result": 194, "unit": "ng·h/mL"}, {"measurement": "AUC(0-t)", "setting": "[1]; [18]", "result": 227, "unit": "ng·h/mL"}, {"measurement": "AUC(0-t)", "setting": "[1]; [19]", "result": 366, "unit": "ng·h/mL"}, {"measurement": "AUC(0-t)", "setting": "[1]; [20]", "result": 556, "unit": "ng·h/mL"}, {"measurement": "Tmax", "setting": "[1]; Tmax, Cohort 1, Day 1, Fasted, median (range)", "result": 1, "unit": "h"}, {"measurement": "Tmax", "setting": "[1]; Tmax, Cohort 1, Day 3, Fed, median (range)", "result": 2, "unit": "h"}, {"measurement": "Tmax", "setting": "[1]; Tmax, Cohort 1, Day 9, Fed, median (range)", "result": 2, "unit": "h"}, {"measurement": "Tmax", "setting": "[1]; Tmax, Cohort 2, Day 1, 30 min before a meal, median (range)", "result": 1, "unit": "h"}, {"measurement": "Tmax", "setting": "[1]; Tmax, Cohort 2, Day 3, 1 h before a meal, median (range)", "result": 1, "unit": "h"}, {"measurement": "Tmax", "setting": "[1]; Tmax, Cohort 2, Day 9, 1 h before a meal, median (range)", "result": 1, "unit": "h"}, {"measurement": "half-life", "setting": "[1]; half-life, plasma GBPA elimination", "result": "< 2", "unit": "h"}, {"measurement": "Tmax", "setting": "[1]; median Tmax, fasted conditions, 30 min before a meal, and 1 h before a meal", "result": 1, "unit": "h"}, {"measurement": "Tmax", "setting": "[1]; median Tmax, fed conditions", "result": 2, "unit": "h"}, {"measurement": "half-life", "setting": "[1]; t1/2, Cohort 1, Day 1, Fasted, mean (SD), n = 6", "result": 1.58, "unit": "h"}, {"measurement": "half-life", "setting": "[1]; t1/2, Cohort 1, Day 3, Fed, mean, n = 2", "result": 1.33, "unit": "h"}, {"measurement": "half-life", "setting": "[1]; t1/2, Cohort 1, Day 9, Fed, mean (SD), n = 3", "result": 1.16, "unit": "h"}, {"measurement": "half-life", "setting": "[1]; t1/2, Cohort 2, Day 1, 30 min before a meal, mean (SD)", "result": 1.35, "unit": "h"}, {"measurement": "half-life", "setting": "[1]; t1/2, Cohort 2, Day 3, 1 h before a meal, mean (SD), n = 6", "result": 1.05, "unit": "h"}, {"measurement": "half-life", "setting": "[1]; t1/2, Cohort 2, Day 9, 1 h before a meal, mean (SD)", "result": 0.962, "unit": "h"}, {"measurement": "Cmax", "setting": "[1]; [15]", "result": 371, "unit": "ng/mL"}, {"measurement": "Cmax", "setting": "[1]; [16]", "result": 95.8, "unit": "ng/mL"}, {"measurement": "Cmax", "setting": "[1]; [17]", "result": 93.5, "unit": "ng/mL"}, {"measurement": "Cmax", "setting": "[1]; [18]", "result": 177, "unit": "ng/mL"}, {"measurement": "Cmax", "setting": "[1]; [19]", "result": 218, "unit": "ng/mL"}, {"measurement": "Cmax", "setting": "[1]; [20]", "result": 367, "unit": "ng/mL"}, {"measurement": "EC50", "setting": "[2]", "result": 178, "unit": "nM"}, {"measurement": "Food effect against fasted on KA", "setting": "[3]; 30 min before a meal, FIXED", "result": 1.0, "unit": "FIXED"}, {"measurement": "Food effect against fasted on KA", "setting": "[3]; 1 h before a meal, FIXED", "result": 1.0, "unit": "FIXED"}, {"measurement": "Food effect against fasted on KA", "setting": "[3]; Fed", "result": 0.0807}, {"measurement": "Absorption rate constant (KA)", "setting": "[3]; PopPK fixed effect estimate", "result": 5.91, "unit": "h⁻¹"}, {"measurement": "Lag time", "setting": "[3]; PopPK fixed effect estimate", "result": 0.319, "unit": "h"}, {"measurement": "IOV on FA", "setting": "[3]; interoccasion variability", "result": 35.8, "unit": "% CV"}, {"measurement": "IOV on KA", "setting": "[3]; interoccasion variability", "result": 105, "unit": "% CV"}, {"measurement": "Proportional residual error", "setting": "[3]; intra-subject variability", "result": 0.39, "unit": "% CV"}, {"measurement": "Vd/F", "setting": "[3]; male, human, plasma, oral", "result": 904, "unit": "L"}, {"measurement": "clearance", "setting": "[3]; male, human, plasma, oral", "result": 11300, "unit": "mL/min"}]}, {"smiles": "CN(C)C(=O)COC(=O)Cc1ccc(OC(=O)c2ccc(NC(=N)N)cc2)cc1.CS(=O)(=O)O", "note": "[camostat mesylate, dimethylcarbamoylmethyl 4‐(4‐guanidinobenzoyloxy)phenylacetate monomethanesulfonate]", "values": [{"measurement": "findings in safety laboratory values, vital signs, or ECG parameters", "setting": "[4]; 600 mg q.i.d.", "result": "no clinically significant findings"}, {"measurement": "serious adverse events or deaths", "setting": "[4]; 600 mg q.i.d.", "result": "no serious adverse events or deaths"}, {"measurement": "safety and tolerability", "setting": "[4]; 600 mg q.i.d.", "result": "no safety concerns were raised"}, {"measurement": "safety and tolerability", "setting": "[4]; 600 mg q.i.d., listed as Camostat mesylate", "result": "safe and tolerated"}, {"measurement": "QTcF change from baseline", "setting": "[4]; all subjects", "result": "≤ 60", "unit": "ms"}, {"measurement": "QTcF interval", "setting": "[4]; any postbaseline visit, all subjects", "result": "≤ 480", "unit": "ms"}, {"measurement": "human equivalent dose converted from the dog NOAEL", "setting": "[5]", "result": 3333, "unit": "mg"}, {"measurement": "solubility", "setting": "[6]", "result": "soluble"}, {"measurement": "SARS-CoV-2 infection of Calu-3 cells", "setting": "[7]", "result": "prevented"}, {"measurement": "presence in plasma after oral administration", "setting": "[8]", "result": "not detectable"}, {"measurement": "TMPRSS2 inhibition", "setting": "[9]", "result": "inhibited"}, {"measurement": "half-life in human plasma", "setting": "[10]", "result": "≤ 1", "unit": "min"}, {"measurement": "Biopharmaceutics Classification System class", "setting": "[11]", "result": "class 3"}]}]}
